Sampled rows, rich in hits. Any-hit rate of the full collection: about 2.3%.
TAAR1 ag: human TAAR1 agonism; activation, % at 3 µM; Q96RJ0; actives 0.99% (n = 360,000); AID 624467; CHO RD-HGA16 TAAR1, Fluo-8 calcium fluorescence; vehicle wells 0%, saturating PEA agonist 100%;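 active means activation above the mean activation of all test compounds in the run plus 3 SD, cut at about 38% in these data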
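Test system: RD-HGA16 (CHO) cells co-expressing Gα16 and hTAAR1; dosing: one-point dosing at 3 µM (nominal); timing: 17-24 h seeding, 75 min 37 °C dye, 30 min RT; signal: kinetic Fluo-8 calcium fluorescence; read-out basis: % activation relative to PEA EC100 response; controls: DMSO and PEA EC100; replicates: n 1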
V1aR counter: counter-screen for oxytocin receptor agonists: human V1a receptor agonists; actives 0.25% (n = 320,000); activation, % at 3 µM; CHO-V1R cells, Fluo-8 calcium fluorescence, agonist mode; 0% DMSO, 100% 3 nM vasopressin;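 active means activation above the mean activation of all tested compounds plus 3 SD, per screening run, cut at about 20% in these data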;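 further: signal is peak over basal fluorescence ratio across a 100 second FLIPR read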
Target sequence (P37288 whole entry, looked up): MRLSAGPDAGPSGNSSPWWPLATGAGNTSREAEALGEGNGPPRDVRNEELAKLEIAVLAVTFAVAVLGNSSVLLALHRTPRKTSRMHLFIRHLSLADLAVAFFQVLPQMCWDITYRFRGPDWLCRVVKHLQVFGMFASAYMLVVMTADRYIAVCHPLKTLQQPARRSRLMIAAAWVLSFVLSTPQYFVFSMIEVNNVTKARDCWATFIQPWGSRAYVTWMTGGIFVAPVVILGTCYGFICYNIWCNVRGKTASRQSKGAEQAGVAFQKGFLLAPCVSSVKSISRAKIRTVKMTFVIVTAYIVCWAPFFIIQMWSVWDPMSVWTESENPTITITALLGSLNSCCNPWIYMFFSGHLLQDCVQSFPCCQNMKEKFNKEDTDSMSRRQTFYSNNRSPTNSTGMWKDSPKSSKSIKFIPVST
TAAR1 antag: antagonists of human TAAR1. CHO RD-HGA16 TAAR1, Fluo-8 calcium fluorescence, antagonist. inhibition, % at 3 µM. actives 1.5% (n = 360,000);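 active means inhibition above a per-plate cutoff, the mean inhibition of test compounds on that plate plus 3 SD, cut at about 49% in these data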
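System: RD-HGA16 CHO cells with stable hTAAR1 and Gα16 | Probe or stimulus: EC80 β-phenethylamine stimulus | Dosing: 3 µM, single point | Times: Dye loading 75 min at 37 °C, then 30 min room temperature | Measured by: Fluo-8 calcium-sensitive fluorescence | Read-out basis: % inhibition of agonist calcium response | Replicates: n of 1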
OXTR ag: activates the human oxytocin receptor; P30559; CHO-OTR cells, Fluo-8 calcium fluorescence; normalized: DMSO 0%, oxytocin 100%; activation, % at 3 µM; actives 0.32% (n = 320,000);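 active means activation above the mean of all tested compounds plus 3 SD, cutoff set per screening run, cut at about 20% in these data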;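 further: peak over basal fluorescence ratio from a 100 s FLIPR kinetic read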
OXTR potentiate: human OXTR potentiation; P30559; CHO-OTR cells, Fluo-8 calcium fluorescence, potentiator mode; 0% = oxytocin EC15, 100% = EC100; activation, % at 3 µM; actives 0.061% (n = 320,000); AID 2445;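 active means activation above that plate's cutoff, the mean activation of tested compounds plus 3 SD, cut at about 6.6% in these data, passing the limit was not always enough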
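Material: human OTR in CHO cells. Compound: 3.0 µM, one dose. Timing: compound 6 min at room temperature before oxytocin, 100 s read. Evaluation: % activation of max/min ratio relative to oxytocin controls. Replication: single well per compound, singlicate. Signal: Fluo-8 calcium dye fluorescence.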
TAAR1 ag conf: human TAAR1 agonism, confirmed; activation, % at 3 µM; CHO RD-HGA16 TAAR1, Fluo-8 calcium fluorescence; scaled: DMSO 0%, maximal phenethylamine 100%; AID 651783; shares compounds with TAAR1 ag; actives 82% (n = 2,400);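 active means activation above a cutoff set at the run's mean compound activation plus 3 SD, cut at about 39% in these data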
Ga16 ag counter: nonselective agonist in parental cells, TAAR1 agonist counter-screen. activation, % at 3 µM. actives 50% (n = 2,400). AID 651787. CHO-Ga16 parental, Fluo-8 calcium fluorescence; normalized to maximal ATP response, DMSO zero. shares compounds with TAAR1 ag;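 active means activation above the run cutoff, the mean activation over all tested wells plus 3 SD, cut at about 12% in these data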
TAAR1 desens: TAAR1 response desensitization, agonist counter-screen; shares compounds with TAAR1 ag; CHO RD-HGA16 hTAAR1, Fluo-8 calcium, beta-PEA response inhibition; inhibition, % at 3 µM; actives 46% (n = 2,400); AID 651951;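 active means inhibition above the run cutoff, the mean inhibition of all test compounds plus 3 SD, cut at about 49% in these data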;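 further: beta-PEA stimulus applied at its EC80; loss of beta-PEA calcium signal after compound pretreatment read as receptor desensitization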
Ga16 antag count: nonselective Ga16 antagonism, counter-screen. shares compounds with TAAR1 ag. CHO-Ga16 ATP-induced calcium, Fluo-8 fluorescence. inhibition, % at 3 µM. actives 39% (n = 2,400). AID 651952;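 active means inhibition above the plate's mean compound inhibition plus 3 SD, computed per plate, cut at about 22% in these data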
Numbers stand for hits; – = inactive; · = no result given.

SMILES	TAAR1 ag	V1aR counter	TAAR1 antag	OXTR ag	OXTR potentiate	TAAR1 ag conf	Ga16 ag counter	TAAR1 desens	Ga16 antag count
COc1cccc(CN2CCN(Cc3cc4ccccc4[nH]3)CC2CCO)c1 (stereo unspecified)	62.6	–	69.3	–	–	70.2	49.4	80.6	56.3
CCOC(=O)c1ccc(S(=O)(=O)N2CCN(S(=O)(=O)CC)CC2)cc1	–	–	–	–	–	·	·	·	·
COC(=O)C(CC(=O)c1ccc(Cl)cc1)c1ccccc1 (stereo unspecified)	–	·	–	·	·	·	·	·	·
CN(C)c1ccc(S(=O)(=O)NCC(=O)NCc2ccccc2)cc1[N+](=O)[O-]	78.9	–	–	–	–	–	–	–	–
O=C(c1cc(-c2ccc(O)cc2)on1)N1CCc2ccccc2C1	71.5	–	–	–	–	91.1	17.2	67.1	–
CCCCC(=O)NNC(=S)NC(=O)c1ccc(C)cc1	98.2	–	–	–	–	82.7	81.5	–	40.1
Cc1ccc(C(=O)N2N=C(c3ccc(NS(C)(=O)=O)cc3)CC2c2cccs2)cc1 (stereo unspecified)	–	–	–	–	–	·	·	·	·
C[C@H](NC(=O)c1ccccc1Cl)C(=O)OCc1cn2cc(Cl)ccc2n1	–	–	–	–	–	·	·	·	·
O=C(Nc1ccc(N2CCN(C(=O)c3cccs3)CC2)c(Cl)c1)c1ccco1	–	–	–	–	–	·	·	·	·
Cc1c(CN2CCCC(C)C2)c(O)n(CCO)c(=O)c1C#N (stereo unspecified)	·	–	·	–	–	·	–	·	–
CCOC(=O)N1CCN(C(=O)c2ccc(N(C)S(=O)(=O)c3ccc(C)cc3)cc2)CC1	–	–	–	–	–	·	·	·	·
O=c1[nH]c(CN(CCc2ccccc2)S(=O)(=O)c2ccc(Cl)cc2)nc2ccccc12	78.7	–	73.2	–	–	89.6	14.4	95.4	23.8
CC1=C(C)CC(C(=O)NCCc2ccc(F)cc2)C(C(=O)O)C1 (stereo unspecified)	73.2	–	–	–	–	75.3	–	–	–
O=C(Nc1ncc(S(=O)(=O)c2ccc([N+](=O)[O-])cc2)s1)c1cccc2ccccc12	128.0	26.8	94.5	31.7	–	128.7	87.6	105.3	79.2
Fc1ccc(NC(=S)N2CCc3ccccc3C2)c(F)c1	42.6	–	–	–	–	72.3	13.3	–	–
O=C(O)C1C2CCC(C2)C1C(=O)NCCc1ccc(F)cc1 (stereo unspecified)	78	–	79	–	–	77	–	55	–
Cc1cccc(C)c1NC(=O)CNc1ccccc1	–	–	–	–	–	·	·	·	·
Cc1ccc(NS(=O)(=O)c2ccc(C(=O)N3CCCC(C(F)(F)F)C3)cc2)cc1 (stereo unspecified)	141.8	49.2	89.1	53.5	–	125.2	90.0	88.4	48.5
CCOC(=O)C1C(=O)C=C(/C=C/c2ccc(N(C)C)cc2)CC1c1ccccc1 (stereo unspecified)	79.4	45.0	70.1	38.1	–	69.3	84.9	84.6	84.4
CN(C(=O)COc1ccc(Br)cc1Cl)C1CCCCC1	–	–	–	–	–	·	·	·	·
COc1ccc(CCNC(=O)CN2C(=O)COc3ccc(S(=O)(=O)N4CCCC4)cc32)c(OC)c1	–	–	–	–	–	·	·	·	·
CC(C)Cc1ccc(C(C)C(=O)Nc2ccc(O)cc2)cc1 (stereo unspecified)	119.4	44.3	92.7	50.1	–	108.4	71.2	100.7	82.3
N#CCC(=O)N/N=C/c1cc(Br)ccc1OCc1cccc2ccccc12	–	–	–	–	–	·	·	·	·
